In ChEMBL document CHEMBL4364270, “Structure-activity relationship studies on Bax activator SMBA1 for the treatment of ER-positive and triple-negative breast cancer” (Eur J Med Chem, 2019):
The source made the active and inactive calls. The calls are words filed in the database; no cut-off is given here.

How the values were obtained:
[1] = tested on: MDA-MB-231; test: Inhibition of colony formation in triple negative human MDA-MB-231 cells at 1 uM supplemented with fresh medium containing compound every 72 hrs for 2 weeks by crystal violet staining based assay; assay type: functional, cell-based
Outline: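 Clonogenic assay: 800 cells per well seeded, treated after 24 h with 1 μM or DMSO vehicle, medium with compound renewed every 72 h for 2 weeks; PBS wash, 0.01% crystal violet 10 min, whole-well density digitally quantified; triplicate, one-way ANOVA, SD error bars.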

[2] = tested on: MCF7; test: Induction of apoptosis in ER-positive human MCF7 cells assessed as decrease in cytosolic Bax level at 5 uM incubated for 48 hrs by Western blot analysis; assay type: functional, cell-based
Outline: (§1)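 Western blot of MCF-7 (and MDA-MB-231 for cytosolic fractions) cells exposed to 5 μM over 0-48 h; 30 µg protein per lane on SDS-PAGE, PVDF transfer, 5% milk block, overnight primary antibodies (total Bax, p-Bax, active Bax 6A7, cytochrome C), ECL detection; cytosolic fraction used for cytochrome c and Bax.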

[3] = tested on: MCF-10A; test: Antiproliferative activity against human MCF10A cells assessed as reduction in cell growth incubated for 72 hrs by MTT assay; assay type: functional, cell-based
Outline: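 MTT viability after 72 h exposure at indicated concentrations; cells seeded at 1×10^3 cells/well (T47D, MDA-MB-468, MCF-10A, MCF-7/ADR) in 96-well plates; quadruplicate wells, independently repeated three times; IC50 as mean ± SE of at least three experiments.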

[4] = tested on: MCF7; test: Induction of apoptosis in ER-positive human MCF7 cells assessed as appearance of concentrated dense granules at 5 to 10 uM incubated for 24 hrs by Hoechst 33342 staining based fluorescence microscopy; assay type: functional, cell-based
Outline: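 Cells on coverslips (2.5×10^5/well) treated with DMSO or 5 and 10 μM for 24 h, washed in binding buffer, stained 15 min with FITC-annexin V, ethidium homodimer III and Hoechst 33342, mounted and imaged by fluorescence microscopy (DAPI filter) from center and peripheral regions.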

[5] = tested on: MDA-MB-231; test: Induction of apoptosis in triple negative human MDA-MB-231 cells assessed as upregulation of caspase3 cleavage incubated for 48 hrs by Western blot analysis; assay type: functional, cell-based
[6] = tested on: MCF7; test: Antiproliferative activity against ER-positive human MCF7 cells assessed as reduction in cell growth at 1 uM incubated for 48 hrs by MTT assay relative to control; assay type: functional; conditions: MCF7, 48 h
Outline: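 MTT viability: MCF-7 and MDA-MB-231 seeded 1×10^4 cells/well, exposed to DMSO or 0.01-100 μM for 48 h; MTT (5 mg/mL in PBS) added 4 h, formazan dissolved in DMSO, OD 550 nm; quadruplicate wells; IC50 fitted for compounds giving >50% inhibition at 10 µM; at least three independent experiments.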

[7] = tested on: MDA-MB-231; test: Potency index, ratio of SMBA1 IC50 to compound IC50 for antiproliferative activity against triple negative human MDA-MB-231 cells assessed as reduction in cell growth incubated for 48 hrs by MTT assay; assay type: functional
[8] = target: Apoptosis regulator BAX (Homo sapiens) (UniProt Q07812); test: Activation of Bax in ER-positive human MCF7 cells assessed as increase in cytosolic cytochrome C level at 5 uM incubated for 48 hrs by Western blot analysis; assay type: cell-based; outline: as §1
[9] = tested on: MDA-MB-231; test: Induction of apoptosis in triple-negative human MDA-MB-231 cells assessed as upregulation of PARP1 cleavage incubated for 48 hrs by Western blot analysis; assay type: functional, cell-based
Outline: (§2)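 Western blot: cells harvested after treatment, lysates quantified by Bradford (BSA standard), 30 µg protein resolved by SDS-PAGE, transferred to PVDF, blocked in 5% nonfat milk, probed overnight with anti-PARP-1, anti-cleaved PARP-1 or anti-cyclin D1 (1:1,000) and β-actin loading control; ECL visualization.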

[10] = tested on: MCF7; test: Induction of apoptosis in ER-positive human MCF7 cells assessed as upregulation of PARP1 cleavage incubated for 48 hrs by Western blot analysis; assay type: functional, cell-based; outline: as §2

Chain of Apoptosis regulator BAX (Homo sapiens) (Q07812 whole entry): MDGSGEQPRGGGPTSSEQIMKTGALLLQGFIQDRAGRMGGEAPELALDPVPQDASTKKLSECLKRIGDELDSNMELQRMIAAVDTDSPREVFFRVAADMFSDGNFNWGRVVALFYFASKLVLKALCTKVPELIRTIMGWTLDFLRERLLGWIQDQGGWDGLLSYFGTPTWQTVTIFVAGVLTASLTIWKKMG

- Activity [8]: Active
SMILES: NCCOc1ncccc1C=C1c2ccccc2-c2ccc([N+](=O)[O-])cc21
- inhibition [1]: Active
- Activity [2]: Active
- IC50 [3]: 110 nM
- Activity [4]: Active
- Activity [5]: Dose-dependent effect
- inhibition at 1 µM [6]: > 50%
- Ratio IC50 [7]: 80 - 130
- Activity [9]: Dose-dependent effect
- Activity [10]: Dose-dependent effect
